Test results as given in ChEMBL document CHEMBL1122496, “A new class of nonhormonal pregnancy-terminating agents. Synthesis and contragestational activity of 3,5-diaryl-s-triazoles” (J Med Chem, 1983).

What was measured:
Cricetinae gen. sp. [1] = test: (§1) Pregnancy-terminating activity in hamster when administered sc; type: functional
Cricetinae gen. sp. [2] = test: Pregnancy-terminating activity in hamster when administered perorally; type: functional, Cricetulus griseus; settings: po
Rattus norvegicus [3] = test: Pregnancy-terminating activity in rat when administered po; type: functional
Rattus norvegicus [4] = test: Pregnancy-terminating activity in rat when administered sc; type: functional
Procedure, shortened: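 Pregnant rats were dosed once daily for 5 consecutive days, from day 6 to day 10. Compound was given in sesame oil containing 20% benzyl benzoate to groups of 5–30 animals at three to six dose levels.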

Cricetinae gen. sp. [5] = test: as §1; type: functional, Cricetulus griseus
Procedure, shortened: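 Pregnant hamsters were dosed daily for 5 consecutive days, from day 4 to day 8. Compound was given in sesame oil with 20% benzyl benzoate to groups of 5–30 animals at three to six dose levels. ED50 is the dose that ended pregnancy in half of the animals.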

[6] = Solubility in sesame oil containing 20% of benzyl benzoate; type: physicochemical
Rattus norvegicus [7] = test: Pregnancy-terminating activity in Rat when administered sc; type: functional
Procedure, shortened: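 Pregnant rats were dosed once daily for 5 consecutive days, from day 6 to day 10. Compound was given in sesame oil containing 20% benzyl benzoate to groups of 5–30 animals at three to six dose levels. ED50 is the dose that terminated pregnancy in 50% of the animals.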

[8] = Cricetinae gen. sp., sc, read-out: ED50

Row | Structure (SMILES) | ED50 (Cricetinae gen. sp. [1]; [8]) | ED50 (Cricetinae gen. sp. [2]) | further results
1 | Cc1ccccc1-c1nc(-c2ccc(N(C)C)cc2)n[nH]1 | 10 mg/kg |  | 
2 | Cc1cccc(-c2n[nH]c(-c3ccccc3)n2)c1 | > 20 mg/kg |  | 
3 | CCc1ccccc1-c1n[nH]c(-c2ccc(OC)cc2)n1 | 0.15 mg/kg | 5 mg/kg | 
4 | Cc1cc(Cl)ccc1-c1n[nH]c(-c2ccccc2)n1 | 0.14 mg/kg | 4 mg/kg | 
5 | CCOc1cccc(-c2n[nH]c(-c3ccccc3CC)n2)c1 | 0.04 mg/kg | 4 mg/kg | ED50 (Rattus norvegicus [3]): > 10 mg/kg; ED50 (Rattus norvegicus [4]): 0.3 mg/kg
6 | c1ccc(-c2nc3n(n2)Cc2ccccc2-3)cc1 |  |  | ED50 (Cricetinae gen. sp. [5]): 3.5 mg/kg; Solubility [6]: ~ 30 mg ml-1; ED50 (Rattus norvegicus [7]): 1.8 mg/kg
7 | c1ccc(-c2nc3n(n2)CCc2ccccc2-3)cc1 |  |  | ED50 (Cricetinae gen. sp. [5]): 1 mg/kg; Solubility [6]: ~ 100 mg ml-1; ED50 (Rattus norvegicus [7]): 16 mg/kg
8 | Cc1ccc(C)c(-c2n[nH]c(-c3ccccc3)n2)c1 | > 10 mg/kg |  | 
9 | Cc1ccccc1-c1n[nH]c(-c2ccc(-c3ccccc3)cc2)n1 | 10 mg/kg |  | 
10 | CCc1ccccc1-c1n[nH]c(-c2cc(OC)cc(OC)c2)n1 | 10 mg/kg |  | 
11 | CCc1ccccc1-c1n[nH]c(-c2cccc(F)c2)n1 | 0.4 mg/kg | > 5 mg/kg | 
12 | COc1cccc(-c2n[nH]c(-c3ccccc3CO)n2)c1 | 0.08 mg/kg | 15 mg/kg | 
13 | C=CCOc1cccc(-c2nc(-c3ccccc3C)n[nH]2)c1 | 0.15 mg/kg | 5 mg/kg | 
14 | Cc1ccccc1-c1n[nH]c(-c2ccc(F)cc2)n1 | 3.5 mg/kg |  | 
15 | COc1cccc(-c2n[nH]c(-c3ccc(C)cc3C)n2)c1 | 0.04 mg/kg | 10 mg/kg | ED50 (Rattus norvegicus [3]): > 10 mg/kg; ED50 (Rattus norvegicus [4]): 0.6 mg/kg
16 | Cc1ccc(Cl)cc1-c1n[nH]c(-c2ccccc2)n1 | 1.2 mg/kg |  | 
17 | COc1cccc(-c2n[nH]c(-c3cccc(C)c3)n2)c1 | 15 mg/kg |  | 
18 | c1ccc(-c2nc3c4ccccc4ccn3n2)cc1 | 0.25 mg/kg |  | Solubility [6]: ~ 10 mg ml-1; ED50 (Rattus norvegicus [7]): 2.5 mg/kg
19 | CCCCc1ccccc1-c1n[nH]c(-c2cccc(OC)c2)n1 | 12 mg/kg | 10 mg/kg | 
20 | CCc1ccccc1-c1n[nH]c(-c2cccc(C)c2C)n1 | 2 mg/kg |  | 
21 | COc1cccc(-c2n[nH]c(-c3ccccc3C=O)n2)c1 | 0.1 mg/kg | 10 mg/kg | 
22 | Cc1ccccc1-c1n[nH]c(-c2ccc(Cl)cc2)n1 | 4 mg/kg |  | 
23 | CCc1ccccc1-c1n[nH]c(-c2ccc(OC)c(OC)c2)n1 | 0.05 mg/kg | > 5 mg/kg | 
24 | CCc1ccccc1-c1n[nH]c(-c2cccc(OC)c2OC)n1 | 10 mg/kg |  | 
25 | CCc1ccccc1-c1n[nH]c(-c2cccc(-c3ccccc3)c2)n1 | 10 mg/kg | 10 mg/kg | 
26 | COc1ccc(C)c(-c2n[nH]c(-c3ccccc3)n2)c1 | > 10 mg/kg |  | 

Row | Structure (SMILES) | ED50 (Cricetinae gen. sp. [1]; [8]) | ED50 (Cricetinae gen. sp. [2]) | further results
27 | COc1cccc(-c2n[nH]c(-c3cc(OC)ccc3C)n2)c1 | 1 mg/kg |  | 
28 | Cc1ccccc1-c1n[nH]c(-c2ccccc2Cl)n1 | 15 mg/kg |  | 
29 | COc1ccc(-c2n[nH]c(-c3ccccc3)n2)c(C)c1 | > 10 mg/kg |  | 
30 | Cc1cccc(-c2n[nH]c(-c3ccccc3C)n2)c1 | 4 mg/kg |  | 
31 | COc1cccc(-c2n[nH]c(-c3ccc(Cl)cc3C)n2)c1 | 0.04 mg/kg | 5 mg/kg | ED50 (Rattus norvegicus [3]): > 10 mg/kg; ED50 (Rattus norvegicus [4]): 0.5 mg/kg
32 | CCc1ccccc1-c1n[nH]c(-c2ccc3c(c2)OCO3)n1 | 0.03 mg/kg | 3 mg/kg | ED50 (Rattus norvegicus [3]): ~20 mg/kg; ED50 (Rattus norvegicus [4]): 0.6 mg/kg
33 | C=CCOc1cccc(-c2nc(-c3ccccc3CC)n[nH]2)c1 | 0.12 mg/kg | 5 mg/kg | 
34 | Cc1ccc(-c2n[nH]c(-c3ccccc3)n2)cc1 | > 20 mg/kg |  | 
35 | Cc1ccccc1-c1n[nH]c(-c2cccc(C(F)(F)F)c2)n1 | 0.6 mg/kg | > 20 mg/kg | 
36 | CCOc1cccc(-c2n[nH]c(-c3ccccc3C)n2)c1 | 0.06 mg/kg | 5 mg/kg | 
37 | Cc1ccc(-c2n[nH]c(-c3ccccc3C)n2)cc1 | 20 mg/kg |  | 
38 | COc1cccc(-c2n[nH]c(-c3ccccc3C(C)C)n2)c1 | 4 mg/kg | 10 mg/kg | 
39 | Cc1ccc(-c2n[nH]c(-c3ccccc3)n2)c(C)c1 | 0.2 mg/kg | > 5 mg/kg | 
40 | COc1cccc(-c2n[nH]c(-c3ccc(C)cc3)n2)c1 | 7 mg/kg |  | 
41 | Cc1ccccc1-c1n[nH]c(-c2ccccc2C)n1 | 0.7 mg/kg | > 10 mg/kg | 
42 | COc1cccc(-c2n[nH]c(-c3cc(Cl)ccc3C)n2)c1 | 0.35 mg/kg |  | 
43 | COc1cccc(-c2n[nH]c(-c3cc(C)ccc3C)n2)c1 | 2.5 mg/kg |  | 
44 | c1ccc(-c2n[nH]c(-c3ccccc3)n2)cc1 | 6 mg/kg | 10 mg/kg | 
45 | Cc1ccccc1-c1n[nH]c(-c2cccc(Cl)c2)n1 | 0.6 mg/kg | > 20 mg/kg | 
46 | CC(C)c1ccccc1-c1n[nH]c(-c2ccccc2)n1 | 10 mg/kg |  | 
47 | COc1ccccc1-c1n[nH]c(-c2ccccc2C)n1 | 0.5 mg/kg | > 5 mg/kg | 
48 | CCCCc1ccccc1-c1n[nH]c(-c2ccccc2)n1 | 17 mg/kg |  | 
49 | COc1cccc(-c2n[nH]c(-c3ccccc3C)n2)c1 | 0.08 mg/kg | 5 mg/kg | 
50 | CCc1ccccc1-c1n[nH]c(-c2ccccc2)n1 | 0.15 mg/kg | 5 mg/kg | 
51 | Cc1ccccc1-c1n[nH]c(-c2ccccc2)n1 | 0.3 mg/kg | 10 mg/kg | ED50 (Cricetinae gen. sp. [1]): 0.3 mg/kg; ED50 (Rattus norvegicus [3]): 50 mg/kg; Solubility [6]: > 100 mg/mL; ED50 (Rattus norvegicus [7]): 2 mg/kg; ED50 (Rattus norvegicus [4]): 2 mg/kg
52 | COc1cccc(-c2nc(-c3ccc(OC)cc3C)n[nH]2)c1 | 0.2 mg/kg | > 5 mg/kg | 
